The source of these data is article PMC3131463 (Journal of medicinal chemistry, 2011).

For one data set, the system named is human whole blood. Put plainly: Agonism / hemolysis in human whole blood. Conditions: up to 1 mM. Format: cell-based. In short, it runs like this:
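Human whole blood from healthy consenting donors, anticoagulated with lepirudin (final 50 µg/mL), was added to tubes holding test compound or PBS with Ca2+/Mg2+. It was preincubated 5–10 min at 37 °C, then given E. coli 0111:B4 ultra-pure LPS (100 ng/mL) or endotoxin-free PBS and rotated 2 h at 37 °C. EDTA (final 10 mM) was added, and plasma TNF-α, IL-8 and IL-6 were measured by singleplex Bio-plex.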

Another data set relates to MDR1-MDCK monolayer. Put plainly: MDR1-MDCK permeability assay. The settings on record: 5 µM, apical to basolateral and basolateral to apical. Format: in vitro ADME.
A short description of data set [1]: Metabolic stability in human liver microsomes. Format: in vitro ADME. In short, it runs like this: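 Test compound (1 µM, <0.25% DMSO) was incubated at 37 °C with human liver microsomal protein (0.5 mg/mL). Cofactors were added to start reactions at 0, 10, 20, 30 and 60 min, with a 5 µM testosterone positive control. NADPH addition was confirmed by fluorimetry. Compound-to-internal-standard peak-area ratio was read by LC-MS/MS without a standard curve. CLint = elimination rate constant / protein concentration.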

Data set [2] in a line: Metabolic stability in human liver S9 fractions. Format: in vitro ADME. In short, it runs like this:
(§1)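 Test compound (1 µM, <0.25% DMSO) was incubated at 37 °C with pooled liver S9 protein (1 mg/mL) and 1 mM each of NADPH, UDPGA, PAPS and GSH. Cofactors were added to start reactions at 0, 10, 20, 30 and 60 min, with testosterone and 7-hydroxycoumarin (20 µM each) as positive controls. Depletion was followed by LC-MS/MS peak-area ratio to internal standard, without a standard curve. CLint = k/P.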

Data set [3] is described as follows: Metabolic stability in rat liver S9 fractions. Format: in vitro ADME. A digest of the protocol: as §1
The target in another data set is T1, CYP1A2 (Homo sapiens, UniProt P05177).
T1 sequence (P05177 1-516): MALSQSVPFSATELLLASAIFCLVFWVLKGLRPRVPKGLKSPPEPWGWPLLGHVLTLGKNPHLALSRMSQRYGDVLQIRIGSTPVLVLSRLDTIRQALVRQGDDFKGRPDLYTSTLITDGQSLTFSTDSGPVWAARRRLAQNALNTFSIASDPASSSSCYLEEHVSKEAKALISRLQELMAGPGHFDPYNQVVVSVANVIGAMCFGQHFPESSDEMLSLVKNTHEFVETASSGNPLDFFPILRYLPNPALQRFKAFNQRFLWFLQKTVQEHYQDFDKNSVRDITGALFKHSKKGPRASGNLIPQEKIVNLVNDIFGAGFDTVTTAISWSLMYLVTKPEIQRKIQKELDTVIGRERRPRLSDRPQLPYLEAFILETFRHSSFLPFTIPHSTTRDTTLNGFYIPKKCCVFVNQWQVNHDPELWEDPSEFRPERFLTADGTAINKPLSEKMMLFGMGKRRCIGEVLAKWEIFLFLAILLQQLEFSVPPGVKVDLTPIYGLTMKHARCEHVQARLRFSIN
Description: CYP IC50 in human liver microsomes, CYP1A2. Format: in vitro ADME. A digest of the protocol:
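Test compound was run at eight concentrations (0–100 µM), with α-naphthoflavone as positive control. Protein was precipitated and acetaminophen formation measured by LC-MS/MS. IC50 came from a sigmoidal nonlinear regression fit.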

Another data set concerns the target PKC-γ (Homo sapiens, UniProt P05129). Put plainly: KinaseSeeker kinase profiling, PKC-γ. The settings on record: read-out: inhibition of PKC-γ (most inhibited kinase). Format: binding.
In data set [4] the test system is AKT1, CAMK1, DDR2, GSK-3α, MAPK1, MET, PAK1, PDGFRB, PIM1, PKC-γ, PLK4, and SRC. Put plainly: KinaseSeeker kinase profiling, panel of 12 kinases. Format: binding. Conditions: at respective RAW264.7 IC50 concentrations (1j 28 µM, 1s 16 µM).
The subject of data set [5] is LPS-induced NO production in RAW 264 macrophage cells. Description: Suppression of LPS-induced NO production in RAW 264.7 macrophage cells. Format: cell-based.
The target in a further data set is MARK1 (Homo sapiens, UniProt Q9P0L2). Put plainly: KinaseSeeker kinase profiling, MARK1. Conditions: read-out: inhibition of MARK1 (most inhibited kinase). Format: binding.
Chain of MARK1 (Q9P0L2 whole entry, species assumed): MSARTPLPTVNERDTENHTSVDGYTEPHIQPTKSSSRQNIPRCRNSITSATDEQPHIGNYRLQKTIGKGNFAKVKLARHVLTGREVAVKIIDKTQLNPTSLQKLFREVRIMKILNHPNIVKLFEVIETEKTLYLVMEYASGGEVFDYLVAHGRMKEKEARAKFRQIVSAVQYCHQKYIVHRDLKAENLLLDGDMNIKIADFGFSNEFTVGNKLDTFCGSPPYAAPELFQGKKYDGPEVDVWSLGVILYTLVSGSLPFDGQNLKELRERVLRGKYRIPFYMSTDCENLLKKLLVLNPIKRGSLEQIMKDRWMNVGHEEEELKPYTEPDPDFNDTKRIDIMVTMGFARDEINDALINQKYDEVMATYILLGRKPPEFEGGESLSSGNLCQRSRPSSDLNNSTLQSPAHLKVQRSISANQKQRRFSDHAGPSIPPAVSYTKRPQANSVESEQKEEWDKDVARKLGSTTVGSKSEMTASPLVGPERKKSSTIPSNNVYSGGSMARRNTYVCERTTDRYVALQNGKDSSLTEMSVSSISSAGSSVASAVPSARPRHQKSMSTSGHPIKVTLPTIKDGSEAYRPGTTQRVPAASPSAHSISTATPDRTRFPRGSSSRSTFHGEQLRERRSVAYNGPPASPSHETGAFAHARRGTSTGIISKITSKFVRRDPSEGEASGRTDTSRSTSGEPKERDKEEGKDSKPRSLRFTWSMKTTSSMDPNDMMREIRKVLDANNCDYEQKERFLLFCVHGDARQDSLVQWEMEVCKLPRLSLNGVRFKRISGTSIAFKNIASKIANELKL

Values joined by “and” are separate entries in the source; they are usually repeats but may differ in a detail not shown here. Equal values may be shown once.

For `CCOc1ccc(OCC(O)CN(C)Cc2c(C)nn(Cc3ccccc3Cl)c2C)cc1` (stereo not drawn) [1j, 1-(((1-(2-chlorobenzyl)-3,5-dimethyl-1H-pyrazol-4-yl)methyl)(methyl)amino)-3-(4-ethoxyphenoxy)propan-2-ol], the “agonistic effects with respect to cytokine release or hemolysis” value in the data set with human whole blood was “no agonistic effects”. For the same compound, the “brain-blood barrier permeability classification” value with MDR1-MDCK monolayer was “high”. Further, the microsomal CLint in [1] was over 700 µL/min/mg. This compound gave a microsomal CLint at 1 µM in [2] of 300 µL/min/mg. This compound also displayed a microsomal CLint in data set [3] of over 350 µL/min/mg. For the same compound, the IC50 against CYP1A2 is over 100 µM. Besides, the inhibition at 28 µM at PKC-γ is 22.4%. In data set [4], the “activity retained by the majority of the kinases” value was over 95% and the “maximal inhibition of any kinase of the panel” value is listed as at most 27%.

For `Cc1nn(Cc2ccccc2)c(C)c1CN(C)CC(O)COc1ccccc1` (stereo not drawn) [1a, 1-(((1-benzyl-3,5-dimethyl-1H-pyrazol-4-yl)methyl)(methyl)amino)-3-phenoxypropan-2-ol], in data set [5], the “suppression of NO signaling (in words)” value is recorded as “ineffective at suppressing NO signaling”. For the same compound, in the data set with human whole blood, the “agonistic effects with respect to cytokine release or hemolysis” value is “no agonistic effects”.

On to `Cc1nn(Cc2ccccc2Cl)c(C)c1CN(C)CC(O)COc1ccc(Cl)cc1` (stereo not drawn) [1s], for which the inhibition at 16 µM on MARK1 was found to be 26.7%. In data set [4], the “activity retained by the majority of the kinases” value is > 95% and 95%; the “maximal inhibition of any kinase of the panel” value is at most 27%.

Consider `CCOc1ccc(OCC(O)CN(C)Cc2c(C)nn(Cc3ccccc3OC)c2C)cc1` (stereo not drawn) [1g], for which the “suppression of NO signaling (in words)” value in data set [5] is “no detectable NO suppression”.

One may read the microsomal CLint as a measure of how fast metabolising enzymes remove a compound, apart from limits set by blood flow. The term IC50 denotes the concentration needed to halve the response being measured. High values mean a need for much substance, low ones inhibition by little substance. What is called inhibition is the change of the read-out against control, counted positive when it falls.
